Results on six molecules are retold here after PMC9539578 (Basic & Clinical Pharmacology & Toxicology, 2022).

Where a name gives a salt, the structure may show the parent alone. Where a SMILES comes first, the peptide text is derived from it.

Broadly, the EC50 is the concentration giving half of the maximal effect. Higher therefore signals lower potency in that assay.

The target in test [1] is GPR15 receptor / GoB (Homo sapiens, UniProt P49685). Kind of test: BRET G protein activation assay, GoB. It counts as cell-based. The gist of the method:
(§1)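 HEK293A cells transfected 20–24 h before assay with GPR15 (1.26 μg), Venus(155–239)-Gβ1, Venus(1–155)-Gγ2 and masGRK3ct-Nluc (0.21 μg each), and an optimized amount of the Gα DNA. Cells were given furimazine (1:250) for 3 min, then rising agonist concentrations. BRET ratio is 535/475 nm emission. Emax per concentration was buffer-corrected, normalized to the maximum, and fitted with a four-parameter model. 3–5 independent experiments, 2–3 replicates.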
Background: BRET reads energy transfer from a luciferase to a nearby fluorophore.

For test [2], the target named is T1, GPR15 receptor (Gi/o) (Homo sapiens, UniProt P49685).
T1 sequence (P49685 1-360): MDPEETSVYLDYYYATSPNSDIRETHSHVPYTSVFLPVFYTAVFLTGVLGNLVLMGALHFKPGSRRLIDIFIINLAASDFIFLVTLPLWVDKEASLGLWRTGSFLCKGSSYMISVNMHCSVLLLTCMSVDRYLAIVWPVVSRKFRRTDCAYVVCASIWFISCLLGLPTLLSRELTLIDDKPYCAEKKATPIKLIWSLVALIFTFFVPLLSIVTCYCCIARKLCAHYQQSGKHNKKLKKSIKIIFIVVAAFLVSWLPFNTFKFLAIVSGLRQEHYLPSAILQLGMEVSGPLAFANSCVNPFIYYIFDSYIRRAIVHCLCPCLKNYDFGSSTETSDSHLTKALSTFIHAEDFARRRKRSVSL
Kind of test: HTRF Gi cAMP assay. It counts as cell-based. In short, it runs like this:
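HEK293A cells stably expressing human GPR15 (G418-selected) were harvested non-enzymatically. Where stated, cells were pretreated 24 h with PTX 100 ng/ml. 4000 cells/well in HBSS/20 mM HEPES/1 mM CaCl2/1 mM MgCl2/100 μM IBMX, pH 7.4, were mixed with threefold-diluted peptide in ligand buffer containing 3 μM forskolin, 30 min at room temperature. HTRF cAMP detection ran 1 h in the dark. Standard-curve cAMP was normalized to forskolin and given a four-parameter EC50 fit; triplicates, 3–5 experiments.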

Test [3] addresses GPR15 receptor / GoA (Homo sapiens, UniProt P49685). Kind of test: BRET G protein activation assay, GoA. The class given is cell-based. The gist of the method:
as §1

The target of test [4] is GPR15 receptor / Gi1 (Homo sapiens, UniProt P49685). Kind of test: BRET G protein activation assay, Gi1. It counts as cell-based, human (GPR15); rat (Gi1). The gist of the method:
as §1

Test [5] deals with GPR15 receptor / Gi3 (Homo sapiens, UniProt P49685). Kind of test: BRET G protein activation assay, Gi3. It counts as cell-based, human (GPR15); rat (Gi3). The gist of the method: as §1
Test [6] addresses GPR15 receptor / Gi2 (Homo sapiens, UniProt P49685). As to the kind of experiment: BRET G protein activation assay, Gi2. It counts as cell-based, human (GPR15); rat (Gi2). In short, it runs like this:
as §1

For test [7], the system named is muscarinic acetylcholine receptors. As to the kind of experiment: HTRF Gq IP1 assay, positive control. The conditions noted are these: endogenous receptors (mAChR1, mAChR3 and mAChR5) in HEK293A cells. The class given is cell-based. In short, it runs like this: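 Carbachol, added at 2× final concentration in HBSS/20 mM HEPES/1 mM CaCl2/1 mM MgCl2/0.01% pluronic acid, pH 7.4, acted on 20 000 HEK293A-GPR15 cells/well with 30 mM LiCl for 30 min at 37 °C. HTRF IP1 detection ran 1 h in the dark at room temperature (665/615 nm). IP1 from a standard curve, buffer-corrected and normalized to the carbachol maximum; 3–5 experiments in triplicate.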
(TR-FRET usually uses a lanthanide donor and a delayed reading to cut background.)

Test [8] relates to β2‐adrenergic receptor. As to the kind of experiment: HTRF Gs cAMP assay, positive control. The class given is cell-based. The conditions noted are these: endogenous receptor in HEK293A cells. The gist of the method:
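Run like the Gi cAMP assay without forskolin. HEK293A-GPR15 cells in HBSS/HEPES buffer with 100 μM IBMX, pH 7.4, were stimulated with isoproterenol via the endogenous β2-adrenergic receptor, 30 min at room temperature. HTRF cAMP detection ran 1 h in the dark (665/615 nm). cAMP from a standard curve, buffer-corrected and normalized to the isoproterenol maximum; 3–5 experiments in triplicate.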

Test [9] concerns the target T2, G protein-coupled receptor 15 (GPR15) (human) (UniProt P49685).
T2 sequence: T1 sequence (P49685 1-360)

GPR15 receptor / GoB, sequence (P09471 2-354 isoform P09471-2 partner limits assumed, one chain of several): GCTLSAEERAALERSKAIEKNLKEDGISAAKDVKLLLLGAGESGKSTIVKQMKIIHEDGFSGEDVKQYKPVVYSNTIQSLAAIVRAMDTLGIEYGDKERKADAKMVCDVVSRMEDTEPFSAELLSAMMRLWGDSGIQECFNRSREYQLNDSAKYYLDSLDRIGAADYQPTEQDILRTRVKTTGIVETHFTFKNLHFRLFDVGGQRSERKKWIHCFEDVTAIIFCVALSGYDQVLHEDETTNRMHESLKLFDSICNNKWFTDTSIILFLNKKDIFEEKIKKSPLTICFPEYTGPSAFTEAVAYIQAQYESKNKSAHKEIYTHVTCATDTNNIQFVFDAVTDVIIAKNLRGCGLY
GPR15 receptor / GoB, sequence (P62873 2-340 partner limits assumed, one chain of several): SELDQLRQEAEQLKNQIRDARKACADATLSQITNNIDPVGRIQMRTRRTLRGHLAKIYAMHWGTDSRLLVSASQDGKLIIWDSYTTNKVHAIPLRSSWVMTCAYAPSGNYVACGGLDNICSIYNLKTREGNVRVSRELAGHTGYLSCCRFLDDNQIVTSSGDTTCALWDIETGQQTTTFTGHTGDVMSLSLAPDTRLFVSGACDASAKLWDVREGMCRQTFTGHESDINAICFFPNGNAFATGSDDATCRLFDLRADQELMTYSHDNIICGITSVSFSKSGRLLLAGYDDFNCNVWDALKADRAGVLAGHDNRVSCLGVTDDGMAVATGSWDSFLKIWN
GPR15 receptor / GoB, sequence (P59768 2-68 partner limits assumed, one chain of several): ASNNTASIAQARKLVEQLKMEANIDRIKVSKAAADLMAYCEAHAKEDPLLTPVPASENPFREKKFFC
GPR15 receptor / Gi2, sequence (P04897 2-355 partner limits assumed, one chain of several): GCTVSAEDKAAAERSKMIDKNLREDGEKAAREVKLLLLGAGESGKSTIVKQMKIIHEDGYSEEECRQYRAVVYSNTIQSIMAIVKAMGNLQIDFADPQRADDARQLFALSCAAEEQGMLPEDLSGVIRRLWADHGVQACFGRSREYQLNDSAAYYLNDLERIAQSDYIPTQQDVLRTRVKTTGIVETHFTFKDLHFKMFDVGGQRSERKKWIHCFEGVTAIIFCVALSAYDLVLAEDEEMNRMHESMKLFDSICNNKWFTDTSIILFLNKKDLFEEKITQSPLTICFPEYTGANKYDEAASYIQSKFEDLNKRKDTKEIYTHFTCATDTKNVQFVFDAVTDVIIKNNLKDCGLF
GPR15 receptor / Gi2, sequence (P62873 2-340 partner limits assumed, one chain of several): as the sequence (P62873 2-340 partner limits assumed, one chain of several) above
GPR15 receptor / Gi2, sequence (P59768 2-68 partner limits assumed, one chain of several): as the sequence (P59768 2-68 partner limits assumed, one chain of several) above
GPR15 receptor / Gi1, sequence (P10824 2-354 partner limits assumed, one chain of several): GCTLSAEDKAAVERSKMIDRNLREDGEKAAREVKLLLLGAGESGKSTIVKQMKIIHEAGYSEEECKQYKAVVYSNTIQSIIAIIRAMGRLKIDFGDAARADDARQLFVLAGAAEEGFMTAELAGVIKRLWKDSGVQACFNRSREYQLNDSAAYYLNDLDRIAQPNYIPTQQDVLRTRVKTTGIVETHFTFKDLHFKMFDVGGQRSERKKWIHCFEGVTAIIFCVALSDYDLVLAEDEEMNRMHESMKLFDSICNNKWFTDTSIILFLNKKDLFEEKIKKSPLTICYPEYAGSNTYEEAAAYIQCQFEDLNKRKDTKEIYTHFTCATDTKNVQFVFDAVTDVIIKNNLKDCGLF
GPR15 receptor / Gi1, sequence (P62873 2-340 partner limits assumed, one chain of several): as the sequence (P62873 2-340 partner limits assumed, one chain of several) above
GPR15 receptor / Gi1, sequence (P59768 2-68 partner limits assumed, one chain of several): as the sequence (P59768 2-68 partner limits assumed, one chain of several) above
GPR15 receptor / GoA, sequence (P09471 2-354 partner limits assumed, one chain of several): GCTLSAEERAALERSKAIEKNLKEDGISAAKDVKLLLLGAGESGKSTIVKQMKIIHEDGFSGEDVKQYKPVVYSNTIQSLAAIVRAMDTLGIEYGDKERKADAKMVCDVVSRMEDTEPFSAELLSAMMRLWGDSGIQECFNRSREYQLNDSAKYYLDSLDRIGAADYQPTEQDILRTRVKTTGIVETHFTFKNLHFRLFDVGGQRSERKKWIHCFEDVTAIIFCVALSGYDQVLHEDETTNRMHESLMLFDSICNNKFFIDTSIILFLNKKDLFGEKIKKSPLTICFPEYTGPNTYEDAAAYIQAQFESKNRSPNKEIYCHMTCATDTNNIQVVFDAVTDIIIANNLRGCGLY
GPR15 receptor / GoA, sequence (P62873 2-340 partner limits assumed, one chain of several): as the sequence (P62873 2-340 partner limits assumed, one chain of several) above
GPR15 receptor / GoA, sequence (P59768 2-68 partner limits assumed, one chain of several): as the sequence (P59768 2-68 partner limits assumed, one chain of several) above
GPR15 receptor / Gi3, sequence (P08753 2-354 partner limits assumed, one chain of several): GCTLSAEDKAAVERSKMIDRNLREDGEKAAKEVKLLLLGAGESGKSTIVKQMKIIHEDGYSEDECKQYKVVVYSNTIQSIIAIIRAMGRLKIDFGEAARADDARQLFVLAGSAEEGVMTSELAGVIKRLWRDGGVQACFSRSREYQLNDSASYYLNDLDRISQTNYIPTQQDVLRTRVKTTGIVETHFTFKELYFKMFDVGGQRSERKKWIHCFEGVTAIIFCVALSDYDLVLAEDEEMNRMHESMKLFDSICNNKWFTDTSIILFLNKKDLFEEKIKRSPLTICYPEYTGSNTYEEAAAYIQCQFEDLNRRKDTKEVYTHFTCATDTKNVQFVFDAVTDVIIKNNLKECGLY
GPR15 receptor / Gi3, sequence (P62873 2-340 partner limits assumed, one chain of several): as the sequence (P62873 2-340 partner limits assumed, one chain of several) above
GPR15 receptor / Gi3, sequence (P59768 2-68 partner limits assumed, one chain of several): as the sequence (P59768 2-68 partner limits assumed, one chain of several) above

With `CC(C)C[C@H](NC(=O)[C@H](C)NC(=O)CNC(=O)[C@@H]1CCCN1C(=O)[C@@H](NC(=O)[C@@H](NC(=O)[C@H](Cc1c[nH]c2ccccc12)NC(=O)[C@@H](N)CC(C)C)C(C)C)C(C)C)C(=O)N1CCC[C@H]1C(=O)N[C@@H](CCC(N)=O)C(=O)N[C@H](C(=O)O)C(C)C` [GPR15L(71–81)] (H-LWVVPGALPQV-OH), the 50% effective concentration (EC50) in [1] is 2510 nM; in [2] it was 407 nM; in [3] it was 3020 nM; in test [4] it was 724 nM; in [5], 912 nM; in [6], 1700 nM.
With `C[N+](C)(C)CCOC(N)=O` [carbachol, carbamoylcholine chloride], in test [7], the IP1 level entry is “robust IP1 level increase”.
For `CC(C)NCC(O)c1ccc(O)c(O)c1` (stereo not drawn) [isoproterenol, isoproterenol bitartrate salt], in [8], the cAMP level result was “robust cAMP level increase”.
For pertussis toxin [PTX], in test [2] (hGPR15-HEK293A, PTX 100 ng/ml for 24 h), the “inhibition of cAMP production in presence of PTX” value was “inhibition could be eliminated”.
In test [9], LWVVPGALPQV [human GPR15L(71–81) peptide] showed a pEC50, BRET G protein activation assay, Gi1 of 6.14; a pEC50, BRET G protein activation assay, Gi2 of 5.77; a pEC50, BRET G protein activation assay, Gi3 of 6.04; a pEC50, BRET G protein activation assay, GoA of 5.52.

B1: human GPR15L(25–81) peptide (ligand)
peptide: KRRPAKAWSGRRTRLCCHRVPSPNSTNLKGHHVRLCKPCKLEPEPRLWVVPGALPQV
B1: in test [9], the pEC50, BRET G protein activation assay, Gi1 amounted to 7.79; the pEC50, BRET G protein activation assay, Gi2 stood at 7.14; the pEC50, BRET G protein activation assay, Gi3 amounted to 7.69; the pEC50, BRET G protein activation assay, GoA turned out to be 7.28. In test [9], this molecule returned a pEC50, BRET G protein activation assay, GoB of 7.54.
